In ChEMBL document CHEMBL1127608, “Non-peptide fibrinogen receptor antagonists. 2. Optimization of a tyrosine template as a mimic for Arg-Gly-Asp” (J Med Chem, 1994) one finds IC50 and inhibition data, which are given here for eleven compounds.

pIC50: −log10 of the molar value. Peptide text beside a SMILES is read from it. A value given as a limit tells only on which side of the number the result lay.

In assay [1] the target is T1, Integrin alpha-IIb/beta-3 (Homo sapiens, UniProt P05106+P08514). The assay can be described thus: Inhibition of platelet aggregation as the concentration necessary to inhibit the change in light. Type of assay: functional. The method in brief:
(§1)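 Human gel-filtered platelets at 2 × 10^8/mL were mixed with 0.1 mg/mL human fibrinogen, 1 mM CaCl2 and compound, then aggregated with 10 µM ADP. Light transmittance was compared between control and treated samples.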
Target sequence in this assay (P05106 27-788 limits assumed): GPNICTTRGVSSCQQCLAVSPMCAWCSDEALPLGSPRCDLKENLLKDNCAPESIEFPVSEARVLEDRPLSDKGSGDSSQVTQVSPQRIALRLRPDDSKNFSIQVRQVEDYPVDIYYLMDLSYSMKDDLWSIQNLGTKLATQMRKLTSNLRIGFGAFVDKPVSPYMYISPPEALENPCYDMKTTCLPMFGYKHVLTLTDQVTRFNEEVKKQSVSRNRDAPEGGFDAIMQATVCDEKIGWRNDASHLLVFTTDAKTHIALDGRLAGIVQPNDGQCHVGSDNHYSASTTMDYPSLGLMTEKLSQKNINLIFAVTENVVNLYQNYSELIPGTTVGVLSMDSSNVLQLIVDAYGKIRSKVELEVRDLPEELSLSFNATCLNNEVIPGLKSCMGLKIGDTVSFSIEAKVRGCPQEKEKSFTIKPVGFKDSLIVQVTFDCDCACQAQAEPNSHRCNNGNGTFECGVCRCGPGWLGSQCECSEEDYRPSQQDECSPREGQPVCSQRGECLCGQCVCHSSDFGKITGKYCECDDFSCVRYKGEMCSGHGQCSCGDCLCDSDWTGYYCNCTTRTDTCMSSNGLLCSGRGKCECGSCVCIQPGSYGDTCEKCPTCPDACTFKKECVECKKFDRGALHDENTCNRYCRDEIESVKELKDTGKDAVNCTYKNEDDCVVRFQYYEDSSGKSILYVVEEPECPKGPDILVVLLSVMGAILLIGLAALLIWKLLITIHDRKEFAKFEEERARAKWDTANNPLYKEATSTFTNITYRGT
Target sequence in this assay (P08514 32-887 limits assumed): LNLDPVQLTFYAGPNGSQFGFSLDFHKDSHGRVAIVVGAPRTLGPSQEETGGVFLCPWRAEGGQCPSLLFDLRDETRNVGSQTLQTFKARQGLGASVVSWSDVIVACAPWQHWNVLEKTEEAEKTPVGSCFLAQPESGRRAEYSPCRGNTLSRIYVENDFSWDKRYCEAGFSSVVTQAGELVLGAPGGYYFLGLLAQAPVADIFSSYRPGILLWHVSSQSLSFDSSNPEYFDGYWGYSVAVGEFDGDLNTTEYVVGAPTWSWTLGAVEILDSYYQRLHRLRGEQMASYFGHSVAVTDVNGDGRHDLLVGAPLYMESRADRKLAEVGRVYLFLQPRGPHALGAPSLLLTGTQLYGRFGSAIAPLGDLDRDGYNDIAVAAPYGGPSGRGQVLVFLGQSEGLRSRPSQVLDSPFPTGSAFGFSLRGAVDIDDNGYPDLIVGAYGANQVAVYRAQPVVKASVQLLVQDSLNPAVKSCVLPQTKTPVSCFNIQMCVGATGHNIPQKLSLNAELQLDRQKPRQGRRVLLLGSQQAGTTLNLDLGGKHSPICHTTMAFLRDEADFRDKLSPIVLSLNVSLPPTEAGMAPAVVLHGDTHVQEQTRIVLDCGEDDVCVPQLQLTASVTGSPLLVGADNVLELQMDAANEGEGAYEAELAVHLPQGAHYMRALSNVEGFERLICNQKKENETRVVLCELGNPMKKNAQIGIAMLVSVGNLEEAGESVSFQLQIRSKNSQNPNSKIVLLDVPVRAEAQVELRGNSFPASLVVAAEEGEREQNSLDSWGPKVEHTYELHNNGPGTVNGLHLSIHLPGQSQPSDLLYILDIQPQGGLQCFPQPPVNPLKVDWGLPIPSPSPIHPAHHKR
Target sequence in this assay (P08514 891-1039 limits assumed): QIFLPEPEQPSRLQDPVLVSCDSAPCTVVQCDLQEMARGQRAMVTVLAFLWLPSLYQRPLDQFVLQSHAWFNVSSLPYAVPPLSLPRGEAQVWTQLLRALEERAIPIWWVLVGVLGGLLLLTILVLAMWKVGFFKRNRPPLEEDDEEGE

For the next assay, the target named is Integrin alpha-5/beta-1 (Homo sapiens, UniProt P05556+P08648). The assay can be described thus: (§2) Inhibition of human umbilical vein endothelial cell adhesion to fibronectin. Type of assay: functional, cell-based.
Assay [2] deals with T2, Integrin alpha-V/beta-3 (Homo sapiens, UniProt P05106+P06756). The assay can be described thus: Inhibition of human umbilical vein endothelial cell adhesion to vitronectin. Type of assay: functional, cell-based.
Assay [3] addresses T2, Integrin alpha-V/beta-3. The experiment in a line: Inhibition of human umbilical vein endothelial cell adhesion to fibrinogen. Type of assay: functional, cell-based.
Assay [4] can be described thus: as §2. Type of assay: functional, cell-based.
For assay [5], the target named is T1, Integrin alpha-IIb/beta-3. The assay can be described thus: Inhibition of platelet aggregation by change in light transmittance at 300 uM. Type of assay: functional. The gist of the method:
as §1

Sequence of Integrin alpha-5/beta-1 (P05556 21-798 limits assumed): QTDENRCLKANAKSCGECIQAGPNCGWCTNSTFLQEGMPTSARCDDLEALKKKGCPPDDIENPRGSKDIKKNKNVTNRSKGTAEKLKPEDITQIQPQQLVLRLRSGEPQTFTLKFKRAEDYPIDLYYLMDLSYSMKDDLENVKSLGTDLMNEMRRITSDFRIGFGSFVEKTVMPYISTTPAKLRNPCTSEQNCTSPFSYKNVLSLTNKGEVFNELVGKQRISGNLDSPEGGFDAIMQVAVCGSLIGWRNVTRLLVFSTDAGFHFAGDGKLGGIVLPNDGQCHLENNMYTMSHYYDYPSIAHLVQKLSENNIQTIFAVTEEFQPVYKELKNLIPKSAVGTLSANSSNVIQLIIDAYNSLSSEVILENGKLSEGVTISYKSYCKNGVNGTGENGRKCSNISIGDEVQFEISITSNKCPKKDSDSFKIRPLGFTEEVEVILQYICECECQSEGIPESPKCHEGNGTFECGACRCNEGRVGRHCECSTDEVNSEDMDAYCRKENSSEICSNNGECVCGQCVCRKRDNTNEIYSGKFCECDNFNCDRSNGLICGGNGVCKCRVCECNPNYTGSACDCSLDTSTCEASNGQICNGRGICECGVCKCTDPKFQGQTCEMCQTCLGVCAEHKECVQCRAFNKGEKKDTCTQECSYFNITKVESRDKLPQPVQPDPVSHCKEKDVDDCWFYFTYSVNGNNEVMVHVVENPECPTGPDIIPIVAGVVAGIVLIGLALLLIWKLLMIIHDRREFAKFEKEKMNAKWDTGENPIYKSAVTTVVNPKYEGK
Sequence of Integrin alpha-5/beta-1 (P08648 42-894 limits assumed): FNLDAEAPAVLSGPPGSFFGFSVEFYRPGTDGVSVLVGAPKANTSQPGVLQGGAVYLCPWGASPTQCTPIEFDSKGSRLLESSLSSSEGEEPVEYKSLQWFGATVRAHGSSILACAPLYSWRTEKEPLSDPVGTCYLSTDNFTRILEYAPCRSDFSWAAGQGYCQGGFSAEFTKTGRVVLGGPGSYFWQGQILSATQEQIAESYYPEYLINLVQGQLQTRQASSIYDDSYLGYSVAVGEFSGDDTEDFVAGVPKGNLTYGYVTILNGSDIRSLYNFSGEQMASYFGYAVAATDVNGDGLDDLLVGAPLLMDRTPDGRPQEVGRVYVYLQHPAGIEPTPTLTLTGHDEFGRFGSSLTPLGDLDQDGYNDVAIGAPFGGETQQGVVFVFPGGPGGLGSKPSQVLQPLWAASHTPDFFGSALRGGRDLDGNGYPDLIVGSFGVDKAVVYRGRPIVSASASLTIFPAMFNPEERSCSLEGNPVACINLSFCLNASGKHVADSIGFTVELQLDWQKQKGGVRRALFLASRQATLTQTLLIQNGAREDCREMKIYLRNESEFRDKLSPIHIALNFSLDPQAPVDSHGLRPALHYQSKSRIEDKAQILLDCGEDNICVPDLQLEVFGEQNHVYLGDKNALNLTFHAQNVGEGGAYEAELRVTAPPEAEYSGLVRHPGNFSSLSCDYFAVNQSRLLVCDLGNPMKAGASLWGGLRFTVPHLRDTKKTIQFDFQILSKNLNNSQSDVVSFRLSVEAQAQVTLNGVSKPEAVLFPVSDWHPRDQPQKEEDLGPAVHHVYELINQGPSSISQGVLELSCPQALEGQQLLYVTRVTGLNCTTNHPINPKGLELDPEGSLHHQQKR
Sequence of Integrin alpha-5/beta-1 (P08648 895-1049 limits assumed): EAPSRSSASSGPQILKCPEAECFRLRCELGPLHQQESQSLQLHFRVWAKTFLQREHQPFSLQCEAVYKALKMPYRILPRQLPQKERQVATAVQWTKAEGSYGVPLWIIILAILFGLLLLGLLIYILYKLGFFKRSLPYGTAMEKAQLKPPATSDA
T2 sequence (P05106 27-788 limits assumed): as the sequence (P05106 27-788 limits assumed) above
T2 sequence (P06756 31-889 limits assumed): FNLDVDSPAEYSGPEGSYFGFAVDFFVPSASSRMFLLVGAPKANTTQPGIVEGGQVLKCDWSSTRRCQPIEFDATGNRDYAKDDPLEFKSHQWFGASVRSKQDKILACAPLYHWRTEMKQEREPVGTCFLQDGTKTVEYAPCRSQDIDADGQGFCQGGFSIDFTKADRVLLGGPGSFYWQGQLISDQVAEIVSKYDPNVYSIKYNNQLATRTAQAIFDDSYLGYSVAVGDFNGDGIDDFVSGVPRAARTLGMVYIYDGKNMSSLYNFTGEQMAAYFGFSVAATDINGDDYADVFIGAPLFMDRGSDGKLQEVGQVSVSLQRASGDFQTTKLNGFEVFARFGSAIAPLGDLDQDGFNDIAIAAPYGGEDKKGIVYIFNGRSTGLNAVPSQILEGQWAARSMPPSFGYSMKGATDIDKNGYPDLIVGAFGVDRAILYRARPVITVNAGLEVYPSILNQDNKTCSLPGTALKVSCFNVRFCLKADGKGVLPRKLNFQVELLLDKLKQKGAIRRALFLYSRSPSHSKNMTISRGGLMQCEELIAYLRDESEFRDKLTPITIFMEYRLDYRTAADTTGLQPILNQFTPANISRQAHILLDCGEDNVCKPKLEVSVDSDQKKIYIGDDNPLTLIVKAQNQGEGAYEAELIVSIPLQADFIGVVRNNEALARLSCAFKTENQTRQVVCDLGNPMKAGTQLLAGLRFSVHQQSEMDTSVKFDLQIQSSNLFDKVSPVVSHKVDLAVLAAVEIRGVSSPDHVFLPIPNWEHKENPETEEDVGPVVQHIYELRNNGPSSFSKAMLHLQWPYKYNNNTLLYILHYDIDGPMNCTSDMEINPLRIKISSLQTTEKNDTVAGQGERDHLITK
T2 sequence (P06756 891-1048 limits assumed): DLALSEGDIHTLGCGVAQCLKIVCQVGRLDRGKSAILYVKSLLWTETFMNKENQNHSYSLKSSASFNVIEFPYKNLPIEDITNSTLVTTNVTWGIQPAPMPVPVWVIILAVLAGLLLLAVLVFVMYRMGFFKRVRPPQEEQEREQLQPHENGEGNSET

By pIC50 is commonly meant −log10 of the IC50, conventionally taken in molar units. A low value points to a large IC50. `NCCCCCCOc1ccc(C[C@H](NC(=O)CCc2ccccc2)C(=O)O)cc1` showed a pIC50 in assay [1] of 5.10.
In the case of `NC(N)=NCCC[C@H](N)C(=O)NCC(=O)N[C@@H](CC(=O)O)C(=O)N[C@@H](Cc1c[nH]c2ccccc12)C(=O)O` (H-RGDW-OH), the pIC50 is 4.57 against Integrin alpha-5/beta-1, 4.85 on Integrin alpha-V/beta-3 [2] and 4.47 at Integrin alpha-V/beta-3 [3].
For the compound `CCCCCC(=O)N[C@@H](Cc1ccc(OCCCCC2CCNCC2)cc1)C(=O)O`, the pIC50 in assay [1] is 7.46.
`CC(C)(C)NCC(O)COc1ccc(C[C@H](NC(=O)OCc2ccccc2)C(=O)O)cc1` (stereo partly drawn): the pIC50 (in assay [4]; at Integrin alpha-V/beta-3 [2]; at Integrin alpha-V/beta-3 [3]) was less than 3.52 in each case.
As for `O=C(O)[C@H](Cc1ccc(OCCCCC2CCNCC2)cc1)NS(=O)(=O)Cc1ccccc1`, the negative logarithm of the IC50 (pIC50) in assay [1] was 7.74.
For the compound `O=C(N[C@@H](Cc1ccc(OCCCCC2CCNCC2)cc1)C(=O)O)OCc1ccccc1`, the negative-log IC50 (pIC50) is 6.59 in assay [1], 3.52 in assay [4], 4.25 against Integrin alpha-V/beta-3 [2] and 3.80 at Integrin alpha-V/beta-3 [3].
In general, inhibition refers to the share of the control response that was lost under treatment. In turn, `NCCCCCCOc1ccc(CCC(=O)O)cc1` gave an inhibition in assay [5] of 12%.
Turning to `CCCCS(=O)(=O)N[C@@H](Cc1ccc(OCCCCC2CCNCC2)cc1)C(=O)O` [TIROFIBAN], on Integrin alpha-V/beta-3 [2], the pIC50 was 4.21.
In the case of `CCCCS(=O)(=O)N[C@@H](Cc1ccc(OCCCCCCN)cc1)C(=O)O`, the pIC50 was 6.11 in assay [1], less than 3.30 against Integrin alpha-5/beta-1, 3.82 at Integrin alpha-V/beta-3 [2] and 3.48 at Integrin alpha-V/beta-3 [3].
Take `NCCCCCCCOc1ccc(C[C@H](NC(=O)OCc2ccccc2)C(=O)O)cc1`: the results for the pIC50 at Integrin alpha-5/beta-1, against Integrin alpha-V/beta-3 [2] and against Integrin alpha-V/beta-3 [3] were less than 3.35, 3.83 and 3.50, respectively.
Take `NCCCCCCOc1ccc(C[C@H](NC(=O)OCc2ccccc2)C(=O)O)cc1`: the pIC50 in assay [1] was 4.59.
